According to ChEMBL document CHEMBL3098013, “Novel pyrazole integrated 1,3,4-oxadiazoles: synthesis, characterization and antimicrobial evaluation” (2014):
Converted amounts (≈) assume the structure as drawn.

Tests used:
Assay type in all cases: functional
Fusarium verticillioides [1] = assay: Antimicrobial activity against Fusarium moniliforme MTCC 156 after 48 hrs by microdilution method
Method in brief: (§1)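 The minimal inhibitory concentration was determined by dilution, alongside minimal bactericidal concentration for bacterial strains and minimal fungicidal concentration for fungal strains. Tests were run in six replicates, and the value is the mean of at least three determinations.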

Fusarium oxysporum [2] = assay: Antimicrobial activity against Fusarium oxysporum MTCC 284 after 48 hrs by microdilution method; method in brief: as §1
Aspergillus niger [3] = assay: Antimicrobial activity against Aspergillus niger MTCC 281 after 48 hrs by microdilution method; method in brief: as §1
Aspergillus flavus [4] = assay: Antimicrobial activity against Aspergillus flavus MTCC 873 after 48 hrs by microdilution method; method in brief: as §1
Klebsiella pneumoniae [5] = assay: Antimicrobial activity against Klebsiella pneumoniae MTCC 3384 after 24 hrs by microdilution method; settings: MTCC 3384, 24 h; method in brief: as §1
Escherichia coli [6] = assay: Antimicrobial activity against Escherichia coli MTCC 724 after 24 hrs by microdilution method; settings: MTCC 724, 24 h; method in brief: as §1
Staphylococcus aureus [7] = assay: Antimicrobial activity against Staphylococcus aureus MTCC 96 after 24 hrs by microdilution method; settings: MTCC 96, 24 h; method in brief: as §1
Bacillus cereus [8] = assay: Antimicrobial activity against Bacillus cereus MTCC 8372 after 24 hrs by microdilution method; settings: MTCC 8372, 24 h; method in brief: as §1
Fusarium verticillioides [9] = assay: Antimicrobial activity against Fusarium moniliforme MTCC 156 at 100 ug/ml after 48 hrs by disc diffusion method; settings: for zone of inhibition at 100 µg/mL: MTCC 156, 48 h, read-out: DIZ
Method in brief: (§2)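 Agar diffusion read-out is the diameter of the inhibition zone in mm. Each test was run in six replicates and reported as mean ± standard deviation, taken from at least three determinations.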

Fusarium verticillioides [10] = assay: Antimicrobial activity against Fusarium moniliforme MTCC 156 at 50 ug/ml after 48 hrs by disc diffusion method; settings: for zone of inhibition at 50 µg/mL: MTCC 156, 48 h, read-out: DIZ; method in brief: as §2
Fusarium oxysporum [11] = assay: Antimicrobial activity against Fusarium oxysporum MTCC 284 at 100 ug/ml after 48 hrs by disc diffusion method; settings: for zone of inhibition at 100 µg/mL: MTCC 284, 48 h, read-out: DIZ; method in brief: as §2
Fusarium oxysporum [12] = assay: Antimicrobial activity against Fusarium oxysporum MTCC 284 at 50 ug/ml after 48 hrs by disc diffusion method; settings: for zone of inhibition at 50 µg/mL: MTCC 284, 48 h, read-out: DIZ; method in brief: as §2
Aspergillus niger [13] = assay: Antimicrobial activity against Aspergillus niger MTCC 281 at 100 ug/ml after 48 hrs by disc diffusion method; settings: for zone of inhibition at 100 µg/mL: MTCC 281, 48 h, read-out: DIZ; method in brief: as §2
Aspergillus niger [14] = assay: Antimicrobial activity against Aspergillus niger MTCC 281 at 50 ug/ml after 48 hrs by disc diffusion method; settings: for zone of inhibition at 50 µg/mL: MTCC 281, 48 h, read-out: DIZ; method in brief: as §2
Aspergillus flavus [15] = assay: Antimicrobial activity against Aspergillus flavus MTCC 873 at 100 ug/ml after 48 hrs by disc diffusion method; settings: for zone of inhibition at 100 µg/mL: MTCC 873, 48 h, read-out: DIZ; method in brief: as §2
Aspergillus flavus [16] = assay: Antimicrobial activity against Aspergillus flavus MTCC 873 at 50 ug/ml after 48 hrs by disc diffusion method; settings: for zone of inhibition at 50 µg/mL: MTCC 873, 48 h, read-out: DIZ; method in brief: as §2
Klebsiella pneumoniae [17] = assay: Antimicrobial activity against Klebsiella pneumoniae MTCC 3384 at 100 ug/ml after 24 hrs by disc diffusion method; settings: MTCC 3384, 24 h, read-out: DIZ; method in brief: as §2
Escherichia coli [18] = assay: Antimicrobial activity against Escherichia coli MTCC 724 at 100 ug/ml after 24 hrs by disc diffusion method; settings: MTCC 724, 24 h, read-out: DIZ; method in brief: as §2
Klebsiella pneumoniae [19] = assay: Antimicrobial activity against Klebsiella pneumoniae MTCC 3384 at 50 ug/ml after 24 hrs by disc diffusion method; settings: MTCC 3384, 24 h, read-out: DIZ; method in brief: as §2
Escherichia coli [20] = assay: Antimicrobial activity against Escherichia coli MTCC 724 at 50 ug/ml after 24 hrs by disc diffusion method; settings: MTCC 724, 24 h, read-out: DIZ; method in brief: as §2
Staphylococcus aureus [21] = assay: Antimicrobial activity against Staphylococcus aureus MTCC 96 at 100 ug/ml after 24 hrs by disc diffusion method; settings: MTCC 96, 24 h, read-out: DIZ; method in brief: as §2
Staphylococcus aureus [22] = assay: Antimicrobial activity against Staphylococcus aureus MTCC 96 at 50 ug/ml after 24 hrs by disc diffusion method; settings: MTCC 96, 24 h, read-out: DIZ; method in brief: as §2
Bacillus cereus [23] = assay: Antimicrobial activity against Bacillus cereus MTCC 8372 at 100 ug/ml after 24 hrs by disc diffusion method; settings: MTCC 8372, 24 h, read-out: DIZ; method in brief: as §2
Bacillus cereus [24] = assay: Antimicrobial activity against Bacillus cereus MTCC 8372 at 50 ug/ml after 24 hrs by disc diffusion method; settings: MTCC 8372, 24 h, read-out: DIZ; method in brief: as §2

Row | Compound | MFC (Fusarium verticillioides [1]; MTCC 156, 48 h) [mg/L] | MIC (Fusarium verticillioides [1]; MTCC 156, 48 h) [mg/L] | MFC (Fusarium oxysporum [2]; MTCC 284, 48 h) [mg/L] | MIC (Fusarium oxysporum [2]; MTCC 284, 48 h) [mg/L] | MFC (Aspergillus niger [3]; MTCC 281, 48 h) [mg/L] | MIC (Aspergillus niger [3]; MTCC 281, 48 h) [mg/L] | MFC (Aspergillus flavus [4]; MTCC 873, 48 h) [mg/L] | MIC (Aspergillus flavus [4]; MTCC 873, 48 h) [mg/L] | MBC (Klebsiella pneumoniae [5]) [mg/L] | MIC (Klebsiella pneumoniae [5]) [mg/L] | MBC (Escherichia coli [6]) [mg/L] | MIC (Escherichia coli [6]) [mg/L] | MBC (Staphylococcus aureus [7]) [mg/L] | MIC (Staphylococcus aureus [7]) [mg/L] | MBC (Bacillus cereus [8]) [mg/L] | MIC (Bacillus cereus [8]) [mg/L] | zone of inhibition at 100 µg/mL (Fusarium verticillioides [9]) [mm] | zone of inhibition at 50 µg/mL (Fusarium verticillioides [10]) [mm] | zone of inhibition at 100 µg/mL (Fusarium oxysporum [11]) [mm] | zone of inhibition at 50 µg/mL (Fusarium oxysporum [12]) [mm] | other results
1 | Cc1c(C(=O)O)c(-c2ccccc2)nn1-c1ccccc1 | 270 (≈ 970 µM) | 45 (≈ 162 µM) | 295 (≈ 1060 µM) | 55 (≈ 198 µM) | 280 (≈ 1010 µM) | 50 (≈ 180 µM) | 300 (≈ 1080 µM) | 55 (≈ 198 µM) | 240 (≈ 862 µM) | 30 (≈ 108 µM) | 280 (≈ 1010 µM) | 35 (≈ 126 µM) | 250 (≈ 898 µM) | 40 (≈ 144 µM) | 250 (≈ 898 µM) | 30 (≈ 108 µM) | 5 | 6 | 5 | 3 | zone of inhibition at 100 µg/mL (Aspergillus niger [13]): 6 mm; zone of inhibition at 50 µg/mL (Aspergillus niger [14]): 4 mm; zone of inhibition at 100 µg/mL (Aspergillus flavus [15]): 8 mm; zone of inhibition at 50 µg/mL (Aspergillus flavus [16]): 5 mm; zone of inhibition at 100 µg/mL (Klebsiella pneumoniae [17]): 6 mm; zone of inhibition at 100 µg/mL (Escherichia coli [18]): 8 mm; zone of inhibition at 50 µg/mL (Klebsiella pneumoniae [19]): 4 mm; zone of inhibition at 50 µg/mL (Escherichia coli [20]): 3 mm; zone of inhibition at 100 µg/mL (Staphylococcus aureus [21]): 8 mm; zone of inhibition at 50 µg/mL (Staphylococcus aureus [22]): 2 mm; zone of inhibition at 100 µg/mL (Bacillus cereus [23]): 8 mm; zone of inhibition at 50 µg/mL (Bacillus cereus [24]): 4 mm
2 | Cc1c(-c2nnc(-c3ccc(Cl)cc3)o2)c(-c2ccc(Cl)cc2)nn1-c1ccccc1 | 215 (≈ 481 µM) | 25 (≈ 55.9 µM) | 215 (≈ 481 µM) | 30 (≈ 67.1 µM) | 220 (≈ 492 µM) | 30 (≈ 67.1 µM) | 210 (≈ 469 µM) | 25 (≈ 55.9 µM) | 250 (≈ 559 µM) | 50 (≈ 112 µM) | 245 (≈ 548 µM) | 45 (≈ 101 µM) | 250 (≈ 559 µM) | 40 (≈ 89.4 µM) | 260 (≈ 581 µM) | 40 (≈ 89.4 µM) | 19 | 10 | 28 | 15 | zone of inhibition at 100 µg/mL (Aspergillus niger [13]): 26 mm; zone of inhibition at 50 µg/mL (Aspergillus niger [14]): 14 mm; zone of inhibition at 100 µg/mL (Aspergillus flavus [15]): 18 mm; zone of inhibition at 50 µg/mL (Aspergillus flavus [16]): 14 mm; zone of inhibition at 100 µg/mL (Klebsiella pneumoniae [17]): 11 mm; zone of inhibition at 100 µg/mL (Escherichia coli [18]): 16 mm; zone of inhibition at 50 µg/mL (Klebsiella pneumoniae [19]): 8 mm; zone of inhibition at 50 µg/mL (Escherichia coli [20]): 10 mm; zone of inhibition at 100 µg/mL (Staphylococcus aureus [21]): 12 mm; zone of inhibition at 50 µg/mL (Staphylococcus aureus [22]): 6 mm; zone of inhibition at 100 µg/mL (Bacillus cereus [23]): 10 mm; zone of inhibition at 50 µg/mL (Bacillus cereus [24]): 6 mm
3 | Cc1c(-c2nnc(-c3ccc([N+](=O)[O-])cc3)o2)c(-c2ccc([N+](=O)[O-])cc2)nn1-c1ccccc1 | 290 (≈ 619 µM) | 55 (≈ 117 µM) | 280 (≈ 598 µM) | 50 (≈ 107 µM) | 275 (≈ 587 µM) | 45 (≈ 96.1 µM) | 275 (≈ 587 µM) | 40 (≈ 85.4 µM) | 170 (≈ 363 µM) | 25 (≈ 53.4 µM) | 175 (≈ 374 µM) | 25 (≈ 53.4 µM) | 155 (≈ 331 µM) | 20 (≈ 42.7 µM) | 160 (≈ 342 µM) | 20 (≈ 42.7 µM) | 18 | 8 | 16 | 8 | zone of inhibition at 100 µg/mL (Aspergillus niger [13]): 14 mm; zone of inhibition at 50 µg/mL (Aspergillus niger [14]): 6 mm; zone of inhibition at 100 µg/mL (Aspergillus flavus [15]): 11 mm; zone of inhibition at 50 µg/mL (Aspergillus flavus [16]): 8 mm; zone of inhibition at 100 µg/mL (Klebsiella pneumoniae [17]): 16 mm; zone of inhibition at 100 µg/mL (Escherichia coli [18]): 22 mm; zone of inhibition at 50 µg/mL (Klebsiella pneumoniae [19]): 8 mm; zone of inhibition at 50 µg/mL (Escherichia coli [20]): 12 mm; zone of inhibition at 100 µg/mL (Staphylococcus aureus [21]): 20 mm; zone of inhibition at 50 µg/mL (Staphylococcus aureus [22]): 12 mm; zone of inhibition at 100 µg/mL (Bacillus cereus [23]): 22 mm; zone of inhibition at 50 µg/mL (Bacillus cereus [24]): 14 mm
4 | NYSTATIN | – | – | – | – | – | – | – | – | – | – | – | – | – | – | – | – | – | – | – | – | MFC (Fusarium verticillioides [1]): 100 mg/L; MIC (Fusarium verticillioides [1]): 12 mg/L; MFC (Fusarium oxysporum [2]): 100 mg/L; MIC (Fusarium oxysporum [2]): 15 mg/L; MFC (Aspergillus niger [3]): 100 mg/L; MIC (Aspergillus niger [3]): 10 mg/L; MFC (Aspergillus flavus [4]): 100 mg/L; MIC (Aspergillus flavus [4]): 8 mg/L; inhibition zone (IZ) (Fusarium verticillioides [9]): 28 mm; inhibition zone (IZ) (Fusarium verticillioides [10]): 12 mm; inhibition zone (IZ) (Fusarium oxysporum [11]): 30 mm; inhibition zone (IZ) (Fusarium oxysporum [12]): 16 mm; inhibition zone (IZ) (Aspergillus niger [13]): 25 mm; inhibition zone (IZ) (Aspergillus niger [14]): 10 mm; inhibition zone (IZ) (Aspergillus flavus [15]): 20 mm; inhibition zone (IZ) (Aspergillus flavus [16]): 16 mm
